According to ChEMBL document CHEMBL2396608, “Thiazolylaminomannosides as potent antiadhesives of type 1 piliated Escherichia coli isolated from Crohn's disease patients” (J Med Chem, 2013):
Active and inactive are the calls of the source. No cut-off for these calls is given here.

What was measured:
Escherichia coli [1] = assay: Antiadhesive activity against type-1 piliated adherent-invasive Escherichia coli LF82 assessed as inhibition of guinea pig erythrocyte hemagglutination relative to heptylmannoside; format: functional
Outline: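 LF82 grown statically overnight in LB at 37 °C and washed three times in ice-cold PBS. Twofold compound dilutions, starting at 1 mM, made in 20 mM HEPES pH 7.4, 150 mM NaCl. Added 25 μL bacteria, then 50 μL guinea pig erythrocytes at 5%. Overnight on ice before read-out.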

[2] = biological target: Type 1 fimbrin D-mannose specific adhesin (Escherichia coli K-12) (UniProt P08191); assay: Binding affinity to Escherichia coli FimH assessed as decrease in RNaseB binding after 1 hr by competitive ELISA
Outline: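 Wells coated with RNaseB in bicarbonate buffer pH 9.6, overnight at 4 °C. Blocked with 3% BSA in PBST, 2 h at 37 °C. Inhibitors in PBST plus FimH at 0.07 μM, 1 h at room temperature. Detection used rabbit anti-FimH (1:2500, 1 h), then HRP anti-rabbit (1:5000, 1 h), then TMB for 2–5 min in the dark, stopped with 1N H₂SO₄. Absorbance read at 450 nm.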

Escherichia coli [3] = assay: Antiadhesive activity against type-1 piliated adherent-invasive Escherichia coli LF82 assessed as inhibition of bacterial adhesion to human T84 cells overexpressing CEACAM6 incubated for 1 hr prior to infection measured after 3 hrs; format: functional, organism-based
Outline: (§1)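 T84 cells seeded at 1.5 × 10⁵ cells/well and grown 48 h at 37 °C under 5% CO₂. Washed monolayers pretreated 1 h with inhibitor at final 0.1, 1, 10 or 100 μM (α-D-mannose 100–50000 μM), then infected 3 h with LB-grown LF82 at MOI 10 with inhibitor present. Cells lysed in 1% Triton X-100; CFU counted on LB agar. Residual adhesion given as % of untreated (means SEM).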

Escherichia coli [4] = assay: Antiadhesive activity against type-1 piliated adherent-invasive Escherichia coli LF82 assessed as decrease in residual bacterial adhesion to colonic tissue isolated from FVB/N transgenic mouse expressing human CEACAM6 at 10 umol after 1 hr relative to control; format: functional
Outline: (§2)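 Colons from 10–12-week-old FVB/N CEABAC10 mice (human CEACAM6 transgenic; anesthetized, killed by cervical dislocation) split into four loops. Each loop was injected with 100 μL holding 2 × 10⁵ LF82 with or without inhibitor at 0.01, 0.1, 1 or 10 μmol, then held 1 h at 37 °C, 5% CO₂. Loops were opened, washed four times in PBS, homogenized and plated on LB agar with ampicillin 100 μg/mL and erythromycin 20 μg/mL. CFU normalized to untreated (100%); n = 5–8 mice, means SEM.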

Escherichia coli [5] = assay: Antiadhesive activity against type-1 piliated adherent-invasive Escherichia coli LF82 assessed as residual bacterial adhesion to human T84 cells overexpressing CEACAM6 at 1000 uM incubated for 1 hr prior to infection measured after 3 hrs relative to control; format: functional; outline: as §1
Escherichia coli [6] = assay: Antiadhesive activity against type-1 piliated adherent-invasive Escherichia coli LF82 assessed as inhibition of bacterial adhesion to colonic tissue isolated from FVB/N transgenic mouse expressing human CEACAM6 after 1 hr; format: functional, organism-based; outline: as §2
Escherichia coli [7] = assay: Antiadhesive activity against type-1 piliated adherent-invasive Escherichia coli LF82 assessed as residual bacterial adhesion to human T84 cells overexpressing CEACAM6 at 0.1 uM incubated for 1 hr prior to infection measured after 3 hrs relative to control; format: functional; outline: as §1
Escherichia coli [8] = assay: Antiadhesive activity against type-1 piliated adherent-invasive Escherichia coli LF82 assessed as residual bacterial adhesion to human T84 cells overexpressing CEACAM6 at 1 uM incubated for 1 hr prior to infection measured after 3 hrs relative to control; format: functional; outline: as §1
Escherichia coli [9] = assay: Antiadhesive activity against type-1 piliated adherent-invasive Escherichia coli LF82 assessed as inhibition of bacterial adhesion to human T84 cells overexpressing CEACAM6 at 0.1 to 100 uM incubated for 1 hr prior to infection measured after 3 hrs relative to heptylmannoside; format: functional
Escherichia coli [10] = assay: Antiadhesive activity against type-1 piliated adherent-invasive Escherichia coli LF82 assessed as decrease in residual bacterial adhesion to colonic tissue isolated from FVB/N transgenic mouse expressing human CEACAM6 at 0.1 umol after 1 hr relative to control; format: functional; outline: as §2
Escherichia coli [11] = assay: Ratio of compound activity to D-mannose activity for prevention of Escherichia coli LF82 adhesion to colonic tissue isolated from FVB/N transgenic mouse expressing human CEACAM6; format: functional
[12] = biological target: Type 1 fimbrin D-mannose specific adhesin (Escherichia coli K-12, UniProt P08191); assay: Binding affinity to Escherichia coli FimH assessed as dissociation constant by ITC analysis
Escherichia coli [13] = assay: Antiadhesive activity against type-1 piliated adherent-invasive Escherichia coli LF82 assessed as residual bacterial adhesion to human T84 cells overexpressing CEACAM6 at 10 uM incubated for 1 hr prior to infection measured after 3 hrs relative to control; format: functional; outline: as §1

Chain of Type 1 fimbrin D-mannose specific adhesin (Escherichia coli K-12) (P08191 whole entry): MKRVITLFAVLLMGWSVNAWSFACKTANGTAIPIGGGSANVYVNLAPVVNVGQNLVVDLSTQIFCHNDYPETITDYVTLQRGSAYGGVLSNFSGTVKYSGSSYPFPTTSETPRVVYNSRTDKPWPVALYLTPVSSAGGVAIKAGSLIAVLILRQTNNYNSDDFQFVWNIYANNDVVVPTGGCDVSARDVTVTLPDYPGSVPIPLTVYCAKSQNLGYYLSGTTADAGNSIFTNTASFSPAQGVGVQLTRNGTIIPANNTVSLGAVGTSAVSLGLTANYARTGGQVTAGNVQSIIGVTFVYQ
Chain of Type 1 fimbrin D-mannose specific adhesin (P08191 whole entry): as above

| Activity [2] | SMILES | fold change (FC) (Escherichia coli [1]) | also measured |
| --- | --- | --- | --- |
| Dose-dependent effect | O=C(c1ccsc1)c1cnc(N[C@H]2O[C@H](CO)[C@@H](O)[C@H](O)[C@@H]2O)s1 | 0.3 |  |
| Dose-dependent effect | O=C(c1ccc([N+](=O)[O-])cc1)c1cnc(N[C@H]2O[C@H](CO)[C@@H](O)[C@H](O)[C@@H]2O)s1 | 0.7 |  |
| Dose-dependent effect | O=C(c1ccc2ccccc2c1)c1cnc(N[C@H]2O[C@H](CO)[C@@H](O)[C@H](O)[C@@H]2O)s1 | 2.3 |  |
| Dose-dependent effect | O=C(c1cccs1)c1cnc(N[C@H]2O[C@H](CO)[C@@H](O)[C@H](O)[C@@H]2O)s1 | 0.1 |  |
| Dose-dependent effect | N#Cc1ccc(C(=O)c2cnc(N[C@H]3O[C@H](CO)[C@@H](O)[C@H](O)[C@@H]3O)s2)cc1 | 0.7 |  |
| Dose-dependent effect | Cc1ccc(C(=O)c2cnc(N[C@H]3O[C@H](CO)[C@@H](O)[C@H](O)[C@@H]3O)s2)cc1 | 0.4 |  |
| Dose-dependent effect | O=C(c1ccccc1)c1cnc(N[C@H]2O[C@H](CO)[C@@H](O)[C@H](O)[C@@H]2O)s1 | 0.4 |  |

Further lines, the compound ahead of its results:

| SMILES | Activity [2] | fold change (FC) (Escherichia coli [1]) | also measured |
| --- | --- | --- | --- |
| OC[C@H]1O[C@H](O)[C@@H](O)[C@@H](O)[C@@H]1O |  |  | inhibition (Escherichia coli [3]): Dose-dependent effect; Activity (Escherichia coli [4]): 41%; Activity (Escherichia coli [5]): 51.6%; inhibition (Escherichia coli [6]): Dose-dependent effect |
| Cc1nc(-c2cnccn2)sc1C(=O)c1cnc(N[C@H]2O[C@H](CO)[C@@H](O)[C@H](O)[C@@H]2O)s1 | Dose-dependent effect | 0.2 | inhibition (Escherichia coli [3]): Dose-dependent effect; Activity (Escherichia coli [7]): 57.6%; Activity (Escherichia coli [8]): 14%; fold change (FC) (Escherichia coli [9]): 0.01; Activity (Escherichia coli [10]): 65%; inhibition (Escherichia coli [6]): Dose-dependent effect; Ratio (Escherichia coli [11]): 10 |
| O=C(c1cnc(N[C@H]2O[C@H](CO)[C@@H](O)[C@H](O)[C@@H]2O)s1)C12CC3CC(CC(C3)C1)C2 | Dose-dependent effect | 0.3 |  |
| O=C(c1cnc(N[C@H]2O[C@H](CO)[C@@H](O)[C@H](O)[C@@H]2O)s1)C(F)(F)F | Dose-dependent effect | 1.7 |  |
| CC(C)(C)C(=O)c1cnc(N[C@H]2O[C@H](CO)[C@@H](O)[C@H](O)[C@@H]2O)s1 | Dose-dependent effect | 0.9 |  |
| CC(=O)c1cnc(N[C@H]2O[C@H](CO)[C@@H](O)[C@H](O)[C@@H]2O)s1 | Dose-dependent effect | 1.4 | inhibition (Escherichia coli [3]): Dose-dependent effect |
| CCCCCCCO[C@H]1O[C@H](CO)[C@@H](O)[C@H](O)[C@@H]1O |  |  | inhibition (Escherichia coli [3]): Dose-dependent effect; Kd [12]: 7 nM; Activity (Escherichia coli [13]): 52.4%; Activity (Escherichia coli [8]): inactive |
